Results from ChEMBL document CHEMBL4414599, “Selective Phenylimidazole-Based Inhibitors of the Mycobacterium tuberculosis Proteasome” (J Med Chem, 2019).

Tests used:
[1] = test system: human 20S proteasome subunit beta-5i versus Mycobacterium tuberculosis 20S open gate mutant; assay: Selectivity index, ratio of IC50 for human 20S proteasome subunit beta-5i to IC50 for Mycobacterium tuberculosis 20S open gate mutant; assay type: toxicity; details: read-out: Ratio IC50
[2] = test system: human 20S proteasome subunit beta-5c versus Mycobacterium tuberculosis 20S open gate mutant; assay: Selectivity index, ratio of IC50 for human 20S proteasome subunit beta-5c to IC50 for Mycobacterium tuberculosis 20S open gate mutant; assay type: toxicity; details: read-out: Ratio IC50
[3] = (§1) Inhibition of Mycobacterium tuberculosis 20S open gate mutant using Suc-LLVY-AMC as substrate and measured every 30 secs for 30 mins by microtiter plate assay
In short: (§2)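 Mtb20S open-gate form, expressed and purified in-house, 8 nM in the enzyme solution. Buffer: 20 mM HEPES pH 7.5, 0.5 mM EDTA, 0.1 mg/mL BSA. Suc-LLVY-AMC at 100 µM final. Run at 25 °C with a three-fold inhibitor dilution series, DMSO under 0.5% final. Fluorescence 340/460 nm read every 30 s for 30 min. Rates fitted against log inhibitor concentration to give IC50; triplicate wells.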

[4] = test system: Mycobacterium tuberculosis; assay: as §1; in short: as §2

Row | SMILES | selectivity ratio [1] | selectivity ratio [2] | IC50 [3] [nM] | inhibition [4]
1 | Cc1cc(C(=O)N[C@@H](CC(=O)N2CCCC[C@@H]2C)C(=O)N[C@@H](C)C(=O)NCc2ccc(F)cc2F)no1 | 3.7 | 202 | 7 | Dose-dependent effect
2 | Cc1cc(C(=O)N[C@@H](CC(=O)N2CCC[C@@H]2c2ccccc2)C(=O)N[C@@H](C)C(=O)NCc2c(F)cccc2F)no1 | 2870 | > 14300 | 7 | Dose-dependent effect
3 | Cc1cc(C(=O)N[C@@H](CC(=O)N2CCC[C@@H]2c2ccccc2)C(=O)N[C@@H](C)c2ncc(-c3ccccc3)[nH]2)no1 | > 4000 | > 4000 | 25 | –
4 | Cc1cc(C(=O)N[C@@H](CC(=O)N2CCC[C@@H]2c2ccccc2)C(=O)N[C@@H](C)c2ncc(-c3ccccc3F)[nH]2)no1 | > 12500 | > 12500 | 8 | –
5 | COc1ccccc1CNC(=O)[C@H](C)NC(=O)[C@H](CC(=O)N1CCC[C@@H]1c1ccccc1)NC(=O)c1cc(C)on1 | > 1500 | > 1500 | 65 | Dose-dependent effect
6 | CC[C@@H]1CCCCN1C(=O)C[C@H](NC(=O)CCC(C)C)C(=O)N[C@@H](C)c1ncc(-c2ccc(F)cc2F)[nH]1 | – | – | 30 | –
7 | Cc1cc(C(=O)N[C@@H](CC(=O)N2CCCC[C@@H]2C)C(=O)N[C@@H](C)c2ncc(-c3ccccc3)[nH]2)no1 | – | – | 470 | –
8 | Cc1cc(C(=O)N[C@@H](CC(=O)N2CCC[C@@H]2c2ccccc2)C(=O)N[C@@H](C)c2ncc(-c3ccc(F)cc3F)[nH]2)no1 | > 7700 | > 7700 | 13 | –
9 | Cc1cc(C(=O)N[C@@H](CC(=O)N2CCC[C@@H]2c2ccccc2)C(=O)N[C@@H](C)C(=O)NCc2ccc(F)cc2F)no1 | 2630 | > 33300 | 3 | Dose-dependent effect
